Reference: ChEMBL document CHEMBL3098068 (Eur J Med Chem, 2014)

Experiments:
[1] = target: Aldo-keto reductase family 1 member B1 (Rattus norvegicus) (UniProt P07943); experiment: Inhibition of rat kidney NADPH-dependent aldose reductase assessed as DL-glyceraldehyde conversion to glycerol at 1 uM preincubated for 20 mins followed by NADPH addition measured after 5 mins by UV-Visible spectrophotometric analysis relative to control
Outline: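 Enzyme source: supernatant of rat kidney homogenized in ice-cold 50 mM potassium phosphate pH 7.4, centrifuged 12,000 rpm 30 min, stored at -80 °C. Assay mix: 0.1 M potassium phosphate pH 6.2, DL-glyceraldehyde, lithium sulphate, mercaptoethanol. Compound (1 µM in DMSO) preincubated with enzyme 20 min at 37 °C. Blank without NADPH incubated 5 min at 37 °C. NADPH added to start. A340 decrease read. %inhibition = 100-[T/C]×100.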

[2] = target: Aldo-keto reductase family 1 member B1 (Rattus norvegicus, UniProt P07943); experiment: (§1) Inhibition of rat kidney NADPH-dependent aldose reductase assessed as DL-glyceraldehyde conversion to glycerol preincubated for 20 mins followed by NADPH addition measured after 5 mins by UV-Visible spectrophotometric analysis
[3] = target: Aldo-keto reductase family 1 member B1 (Rattus norvegicus) (UniProt P07943); experiment: as §1

| Structure (SMILES) | inhibition [1] | IC50 [2] | inhibition [3] |
| --- | --- | --- | --- |
| Cc1ccc(/C=C(C#N)/C=C2\SC(=S)N(c3ccc(C(=O)O)cc3)C2=O)cc1 | < 50% |  |  |
| CC(C)c1ccc(/C=C(C#N)/C=C2\SC(=S)N(CC(=O)O)C2=O)cc1 | < 50% |  |  |
| CCc1ccc(/C=C(C#N)/C=C2\SC(=S)N(c3ccc(CC(=O)O)cc3)C2=O)cc1 | < 50% |  |  |
| CCc1ccc(/C=C(C#N)/C=C2\SC(=S)N(CC(=O)O)C2=O)cc1 | < 50% |  |  |
| N#CC(=C\c1ccccc1)/C=C1\SC(=S)N(CC(=O)O)C1=O | > 50% | 750 nM | Dose-dependent effect |
| N#CC(=C\c1ccccc1)/C=C1\SC(=S)N(c2ccc(CC(=O)O)cc2)C1=O | < 50% |  |  |
| N#CC(=C\c1cccc2ccccc12)/C=C1\SC(=S)NC1=O | < 50% |  |  |
| N#CC(=C\c1ccc(F)cc1)/C=C1\SC(=S)N(CC(=O)O)C1=O | < 50% |  |  |
| COc1ccc(/C=C(C#N)/C=C2\SC(=S)N(c3ccc(CC(=O)O)cc3)C2=O)cc1 | < 50% |  |  |
| N#CC(=C\c1ccco1)/C=C1\SC(=S)NC1=O | < 50% |  |  |
| CC(C)c1ccc(/C=C(C#N)/C=C2\SC(=S)N(c3ccc(CC(=O)O)cc3)C2=O)cc1 | < 50% |  |  |
| N#CC(=C\c1ccc(F)cc1)/C=C1\SC(=S)N(c2ccc(C(=O)O)cc2)C1=O | < 50% |  |  |
| COc1ccc(/C=C(C#N)/C=C2\SC(=S)N(c3ccc(C(=O)O)cc3)C2=O)cc1 | < 50% |  |  |
| N#CC(=C\c1cccs1)/C=C1\SC(=S)N(c2ccc(C(=O)O)cc2)C1=O | < 50% |  |  |
| N#CC(=C\c1ccco1)/C=C1\SC(=S)N(CC(=O)O)C1=O | > 50% | 670 nM | Dose-dependent effect |
| COc1ccc(/C=C(C#N)/C=C2\SC(=S)N(CC(=O)O)C2=O)cc1 | < 50% |  |  |
| N#CC(=C\c1ccccc1)/C=C1\SC(=S)NC1=O | < 50% |  |  |
| CCc1ccc(/C=C(C#N)/C=C2\SC(=S)NC2=O)cc1 | < 50% |  |  |
| N#CC(=C\c1cccs1)/C=C1\SC(=S)NC1=O | > 50% | 860 nM | Dose-dependent effect |
| N#CC(=C\c1ccco1)/C=C1\SC(=S)N(c2ccc(C(=O)O)cc2)C1=O | < 50% |  |  |

| Structure (SMILES) | inhibition [1] | IC50 [2] | inhibition [3] |
| --- | --- | --- | --- |
| COc1ccc(/C=C(C#N)/C=C2\SC(=S)NC2=O)cc1 | < 50% |  |  |
| N#CC(=C\c1ccc(Br)cc1)/C=C1\SC(=S)N(c2ccc(C(=O)O)cc2)C1=O | < 50% |  |  |
| N#CC(=C\c1ccccc1)/C=C1\SC(=S)N(c2ccc(C(=O)O)cc2)C1=O | > 50% | 220 nM | Dose-dependent effect |
| N#CC(=C\c1ccc(Br)cc1)/C=C1\SC(=S)N(CC(=O)O)C1=O | < 50% |  |  |
| Cc1ccc(/C=C(C#N)/C=C2\SC(=S)NC2=O)cc1 | > 50% | 690 nM | Dose-dependent effect |
| N#CC(=C\c1cccc2ccccc12)/C=C1\SC(=S)N(c2ccc(C(=O)O)cc2)C1=O | < 50% |  |  |
| CC(C)c1ccc(/C=C(C#N)/C=C2\SC(=S)N(c3ccc(C(=O)O)cc3)C2=O)cc1 | < 50% |  |  |
| N#CC(=C\c1ccc(F)cc1)/C=C1\SC(=S)NC1=O | < 50% |  |  |
| N#CC(=C\c1cccc2ccccc12)/C=C1\SC(=S)N(CC(=O)O)C1=O | < 50% |  |  |
| CC(C)c1ccc(/C=C(C#N)/C=C2\SC(=S)NC2=O)cc1 | < 50% |  |  |
| N#CC(=C\c1ccc(Cl)cc1)/C=C1\SC(=S)N(c2ccc(C(=O)O)cc2)C1=O | < 50% |  |  |
| N#CC(=C\c1ccc(Cl)cc1)/C=C1\SC(=S)N(CC(=O)O)C1=O | < 50% |  |  |
| N#CC(=C\c1ccc(Br)cc1)/C=C1\SC(=S)NC1=O | < 50% |  |  |
| N#CC(=C\c1cccs1)/C=C1\SC(=S)N(CC(=O)O)C1=O | < 50% |  |  |
| Cc1ccc(/C=C(C#N)/C=C2\SC(=S)N(CC(=O)O)C2=O)cc1 | < 50% |  |  |
| N#CC(=C\c1ccc(Cl)cc1)/C=C1\SC(=S)NC1=O | < 50% |  |  |
| Cc1ccc(/C=C(C#N)/C=C2\SC(=S)N(c3ccc(CC(=O)O)cc3)C2=O)cc1 | < 50% |  |  |
| CCc1ccc(/C=C(C#N)/C=C2\SC(=S)N(c3ccc(C(=O)O)cc3)C2=O)cc1 | < 50% |  |  |
| N#CC(=C\c1ccc(C(F)(F)F)cc1)/C=C1\SC(=S)N(CC(=O)O)C1=O | < 50% |  |  |
